Test results taken from ChEMBL document CHEMBL4043295, “Marbostat-100 Defines a New Class of Potent and Selective Antiinflammatory and Antirheumatic Histone Deacetylase 6 Inhibitors” (J Med Chem, 2018).
Activity calls are given as the source filed them. The rule behind the calls is not given here.

Tests used:
Mus musculus [1] = test: Antiarthritic activity in DBA/1J mouse collagen-induced arthritis model assessed as decrease in clinical scores at 42.3 mg/kg, ip administered every morning for 6 days measured post last dose; type: functional, organism-based
Outline: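 Collagen type II-induced arthritis in mice, second experiment, treated at 42.3 mg/kg (equimolar dose) versus vehicle. Clinical arthritis scores were followed from the beginning of treatment.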

Histone deacetylase 8 = target: T1, Histone deacetylase 8 (Homo sapiens, UniProt Q9BY41); test: Inhibition of recombinant human C-terminal His-tagged HDAC8 (1 to 377 residues) expressed in baculovirus-infected insect cells using RHK(Ac)K(Ac)AMC as substrate after 60 mins by fluorimeter
T1 sequence (Q9BY41 whole entry): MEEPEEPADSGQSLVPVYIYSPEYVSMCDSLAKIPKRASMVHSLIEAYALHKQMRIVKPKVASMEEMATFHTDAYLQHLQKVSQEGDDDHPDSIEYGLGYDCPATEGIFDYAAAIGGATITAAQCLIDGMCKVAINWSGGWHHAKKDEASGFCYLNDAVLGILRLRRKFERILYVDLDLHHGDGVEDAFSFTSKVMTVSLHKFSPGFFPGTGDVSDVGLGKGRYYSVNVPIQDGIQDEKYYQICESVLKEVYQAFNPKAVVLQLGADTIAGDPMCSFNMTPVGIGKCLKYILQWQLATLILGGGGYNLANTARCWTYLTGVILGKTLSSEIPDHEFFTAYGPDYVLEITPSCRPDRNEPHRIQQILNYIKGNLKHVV

Histone deacetylase 2 = Histone deacetylase 2 (Homo sapiens, UniProt Q92769); test: Inhibition of full length recombinant human C-terminal GST-tagged HDAC2 expressed in baculovirus-infected insect cells using RHKK(Ac)AMC as substrate after 60 mins by fluorimeter
Histone deacetylase 2, sequence (Q92769 whole entry): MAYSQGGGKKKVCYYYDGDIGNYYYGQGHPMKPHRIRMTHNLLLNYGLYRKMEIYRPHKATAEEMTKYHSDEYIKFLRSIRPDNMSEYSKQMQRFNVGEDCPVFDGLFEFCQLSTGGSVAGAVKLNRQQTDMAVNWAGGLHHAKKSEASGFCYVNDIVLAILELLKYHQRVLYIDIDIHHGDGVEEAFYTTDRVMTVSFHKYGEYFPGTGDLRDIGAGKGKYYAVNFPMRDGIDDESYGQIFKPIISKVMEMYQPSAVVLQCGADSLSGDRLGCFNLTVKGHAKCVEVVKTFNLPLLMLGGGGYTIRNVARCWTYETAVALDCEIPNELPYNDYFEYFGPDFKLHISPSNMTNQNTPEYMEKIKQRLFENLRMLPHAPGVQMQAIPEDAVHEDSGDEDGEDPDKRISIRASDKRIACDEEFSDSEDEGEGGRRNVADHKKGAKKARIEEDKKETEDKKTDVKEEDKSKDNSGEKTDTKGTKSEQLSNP

[2] = target: T2, Protein deacetylase HDAC6 (Homo sapiens, UniProt Q9UBN7); test: Inhibition of full length recombinant human N-terminal GST-tagged HDAC6 expressed in baculovirus-infected Sf9 insect cells using RHKK(Ac)AMC as substrate after 90 mins by fluorimeter
T2 sequence (Q9UBN7 whole entry): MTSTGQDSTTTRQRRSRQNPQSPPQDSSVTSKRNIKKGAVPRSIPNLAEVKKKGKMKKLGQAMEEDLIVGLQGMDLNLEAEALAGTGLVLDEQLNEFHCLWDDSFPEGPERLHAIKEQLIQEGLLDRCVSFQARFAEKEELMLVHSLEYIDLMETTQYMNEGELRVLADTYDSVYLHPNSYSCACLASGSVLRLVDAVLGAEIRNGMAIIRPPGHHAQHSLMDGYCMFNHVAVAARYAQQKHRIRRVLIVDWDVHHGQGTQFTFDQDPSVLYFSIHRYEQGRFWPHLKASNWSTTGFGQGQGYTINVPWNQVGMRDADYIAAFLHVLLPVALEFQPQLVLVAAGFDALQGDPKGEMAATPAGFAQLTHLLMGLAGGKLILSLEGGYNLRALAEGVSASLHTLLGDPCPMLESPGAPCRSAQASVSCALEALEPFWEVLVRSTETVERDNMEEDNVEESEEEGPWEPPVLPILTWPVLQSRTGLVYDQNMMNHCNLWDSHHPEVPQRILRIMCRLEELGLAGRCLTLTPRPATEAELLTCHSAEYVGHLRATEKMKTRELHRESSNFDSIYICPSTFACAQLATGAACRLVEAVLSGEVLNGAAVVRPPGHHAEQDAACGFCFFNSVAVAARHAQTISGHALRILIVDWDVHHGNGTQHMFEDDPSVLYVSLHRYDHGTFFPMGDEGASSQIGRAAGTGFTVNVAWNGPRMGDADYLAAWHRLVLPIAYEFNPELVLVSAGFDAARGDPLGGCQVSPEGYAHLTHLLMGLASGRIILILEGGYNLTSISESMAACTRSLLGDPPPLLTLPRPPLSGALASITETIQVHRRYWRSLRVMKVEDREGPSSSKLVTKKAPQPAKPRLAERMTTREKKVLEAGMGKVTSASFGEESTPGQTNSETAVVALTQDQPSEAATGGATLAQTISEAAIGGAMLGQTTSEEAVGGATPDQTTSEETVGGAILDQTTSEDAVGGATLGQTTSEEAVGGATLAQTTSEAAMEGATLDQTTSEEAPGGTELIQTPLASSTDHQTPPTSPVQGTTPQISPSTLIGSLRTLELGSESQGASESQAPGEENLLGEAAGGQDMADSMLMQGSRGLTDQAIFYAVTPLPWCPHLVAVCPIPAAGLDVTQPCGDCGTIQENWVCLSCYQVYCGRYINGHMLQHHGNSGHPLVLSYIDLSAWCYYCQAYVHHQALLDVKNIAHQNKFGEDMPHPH

Mus musculus [3] = test: Antiarthritic activity in DBA/1J mouse collagen-induced arthritis model assessed as reduction of articular bone erosion in arthritic hind paw at 42.3 mg/kg, ip administered every morning for 12 to 14 days measured post last dose by microCT method relative to vehicle-treated control; type: functional, organism-based
Mus musculus [4] = test: Toxicity in DBA/1J mouse collagen-induced arthritis model assessed as effect on white blood cell count at 42.3 mg/kg, ip administered every morning for 12 to 14 days measured post last dose relative to vehicle-treated control; type: organism-based; details: in vivo
Mus musculus [5] = test: Toxicity in DBA/1J mouse collagen-induced arthritis model assessed as effect on red blood cell count at 42.3 mg/kg, ip administered every morning for 12 to 14 days measured post last dose relative to vehicle-treated control; type: organism-based; details: in vivo
Mus musculus [6] = test: Toxicity in DBA/1J mouse collagen-induced arthritis model assessed as effect on hemoglobin concentration at 42.3 mg/kg, ip administered every morning for 12 to 14 days measured post last dose relative to vehicle-treated control; type: organism-based; details: in vivo
Mus musculus [7] = test: Antiarthritic activity in DBA/1J mouse collagen-induced arthritis model assessed as decrease in ratio of articular bone surface to articular bone volume at 42.3 mg/kg, ip administered every morning for 12 to 14 days measured post last dose by microCT method relative to vehicle-treated control; type: functional, organism-based
MV4-11 [8] = test: Cell cycle arrest in human MV4-11 cells assessed as accumulation at sub-G1 phase at 30 to 50 nM after 24 hrs by propidium iodide staining-based flow cytometric method; type: functional
Outline: (§1)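 Cells were stained with propidium iodide and analysed by flow cytometry for cell-cycle distribution and the subG1 fraction (fragmented DNA). Representative of at least two independent experiments.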

PBMC = test: Induction of apoptosis in human PBMC at 5 uM after 24 hrs by Annexin V/propidium iodide staining-based flow cytometric method; type: cell-based
[9] = Inhibition of class 1 HDAC in human MV4-11 cells assessed as induction of histone hyperacetylation at 5 uM after 24 hrs by Western blot method; type: cell-based
Outline: (§2)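 MV4-11 cells were exposed to the inhibitor, from 5 nM to 10 µM for 24 h or at 50 nM for 10 min to 48 h. Lysates were immunoblotted for acetylated tubulin, acetylated histone H3 and HDAC6. Acetyl-tubulin was quantified by densitometry normalised to HSP90. MS-275 at 5 µM for 24 h was the comparator. Blots are representative of at least two independent experiments.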

MV4-11 [10] = test: Cell cycle arrest in human MV4-11 cells assessed as accumulation at sub-G1 phase at 5 uM after 24 hrs by propidium iodide staining-based flow cytometric method; type: functional; outline: as §1
Jurkat = test: Cell cycle arrest in human Jurkat cells at 5 uM after 24 hrs by propidium iodide staining-based flow cytometric method; type: functional
HEL = test: Cell cycle arrest in human HEL cells at 5 uM after 24 hrs by propidium iodide staining-based flow cytometric method; type: functional
[11] = target: T3, Protein deacetylase HDAC6 (Homo sapiens) (UniProt Q9UBN7); test: Inhibition of HDAC6 in human MV4-11 cells assessed as induction of alpha-tubulin hyperacetylation after 24 hrs by Western blot method; type: cell-based; outline: as §2
T3 sequence (whole entry): T2 sequence (Q9UBN7 whole entry)

Homo sapiens = organism: Homo sapiens; test: Selectivity ratio of Ki for recombinant human C-terminal GST-tagged HDAC2 to Ki for full length recombinant human N-terminal GST-tagged HDAC6
Outline: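 Recombinant human HDAC2 and HDAC6 enzymes, fluorescence-based activity assay. […] IC50s were curve-fitted from duplicate determinations. Ki was calculated from IC50 by the Cheng–Prusoff equation, and the ratio was taken from these Ki values. TSA served as internal standard.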

Row | Ki (Histone deacetylase 8) | Ki (Histone deacetylase 2) | Ki [2] | alpha-tubulin hyperacetylation (active/not active) [11] | SMILES | also measured
1 | 999 nM | 5200 nM | 0.7 nM |  | CN1C(=O)[C@@H]2CN(Cc3c2c2ccccc2n3Cc2ccc(C(=O)NO)cc2)C1=O | 
2 | 294 nM | 3200 nM | 2.01 nM |  | CN1C(=O)[C@H]2CN(Cc3c2c2ccccc2n3Cc2ccc(C(=O)NO)cc2)C1=O | 
3 | 701 nM | 943 nM | 0.88 nM | Active | CN1C(=O)N2Cc3c(c4ccccc4n3Cc3ccc(C(=O)NO)cc3)C(C2)C1=S (centres undefined) | 
4 |  |  | 0.42 nM |  | CN1C(=O)C2CN(Cc3c2c2cc(O)ccc2n3Cc2ccc(C(=O)NO)cc2)C1=O (centres undefined) | 
5 | 40.4 nM | 469 nM | 0.45 nM | inactive | CN1C(=O)C2CN(Cc3c2c2ccccc2n3Cc2ccc(C(=O)NO)cc2)C1=S (centres undefined) | 
6 | > 40000 nM | > 10000 nM | > 20000 nM |  | CN1C(=O)C2CN(Cc3c2c2ccccc2n3Cc2ccc(C(=O)O)cc2)C1=O (centres undefined) | 
7 | 205 nM | 66.5 nM | 4.15 nM |  | CN1C(=O)C2CN(Cc3c2c2ccccc2n3Cc2ccc(/C=C/C(=O)NO)cc2)C1=O (centres undefined) | 

Second part, the compound before the results:

Row | SMILES | Ki (Histone deacetylase 8) | Ki (Histone deacetylase 2) | Ki [2] | alpha-tubulin hyperacetylation (active/not active) [11] | also measured
8 | CN1C(=O)C2CN(Cc3c2c2cc(OCCN4CCOCC4)ccc2n3Cc2ccc(C(=O)NO)cc2)C1=O.Cl (centres undefined) | 721 nM | 313 nM | 0.48 nM |  | Activity (Mus musculus [1]): Active; Activity (Mus musculus [3]): Active; Activity (Mus musculus [4]): Non-Toxic; Activity (Mus musculus [5]): Non-Toxic; Activity (Mus musculus [6]): Non-Toxic; Activity (Mus musculus [7]): Active
9 | CN1C(=O)C2CN(Cc3c2c2cc(OCc4ccccc4)ccc2n3Cc2ccc(C(=O)NO)cc2)C1=O (centres undefined) |  |  | 0.08 nM |  | 
10 | Cc1[nH]c2ccccc2c1CCNCc1ccc(/C=C/C(=O)NO)cc1 |  |  |  |  | Activity (MV4-11 [8]): Active
11 | Nc1ccccc1NC(=O)c1ccc(CNC(=O)OCc2cccnc2)cc1 [ENTINOSTAT] |  |  |  |  | Activity (PBMC): Toxic; inhibition (INH) [9]: Active; Activity (MV4-11 [10]): Active; Activity (Jurkat): Active; Activity (HEL): Active
12 | O=C(/C=C/c1ccc(Cn2c3c(c4ccccc42)CCN2C(=O)CCCC32)cc1)NO (centres undefined) | 720 nM | 234 nM | 14.1 nM |  | 
13 | CN1CC2CN(Cc3c2c2ccccc2n3Cc2ccc(C(=O)NO)cc2)C1=O (centres undefined) | 528 nM | 484 nM | 0.51 nM | Active | 
14 | COc1ccc2c(c1)c1c(n2Cc2ccc(C(=O)NO)cc2)CN2CC1C(=O)N(C)C2=O (centres undefined) | 124 nM | 310 nM | 0.15 nM | Active | 
15 | CN1C(=O)C2c3c(n(Cc4ccc(C(=O)NO)cc4)c4ccccc34)CCN2C1=O (centres undefined) | 761 nM | 995 nM | 1.86 nM |  | 
16 | O=C(NO)c1ccc(Cn2c3c(c4ccccc42)C2CCN(C3)C2)cc1 (centres undefined) | 1540 nM | 6100 nM | 6.51 nM |  | Ratio Ki (Homo sapiens): 940
17 | CN1CN2Cc3c(c4ccccc4n3Cc3ccc(C(=O)NO)cc3)C(C2)C1=O (centres undefined) | 427 nM | 1360 nM | 0.23 nM | inactive | 
18 | COc1ccc2c(c1)c1c(n2Cc2ccc(C(=O)NO)cc2)CN2CC1C(=O)N(C)C2 (centres undefined) | 299 nM | 370 nM | 0.16 nM | inactive | 
19 | CN1C(=O)C2CN(Cc3c2c2ccc4ccccc4c2n3Cc2ccc(C(=O)NO)cc2)C1=O (centres undefined) |  |  | 1.78 nM |  | 
20 | CN1C(=O)C2CN(Cc3c2c2ccccc2n3Cc2cccc(/C=C/C(=O)NO)c2)C1=O (centres undefined) | 13.1 nM | 768 nM | 72.2 nM |  | 
21 | COc1ccc2c3c(n(Cc4ccc(C(=O)NO)cc4)c2c1)CN1CC3C(=O)N(C)C1=O (centres undefined) | 93.3 nM | 70.8 nM | 0.32 nM | Active | 
22 | O=C(NO)c1ccc(Cn2c3c(c4ccccc42)CCN2C(=O)CCCC32)cc1 (centres undefined) | 1680 nM | 7240 nM | 30.2 nM |  | 
